Assays:
[1] = molecular target: human CD137 (Homo sapiens, UniProt Q07011); assay type: cell-based; settings: co-culture with 4T1 cells overexpressing mouse Nectin-4, 6 hours
[2] = system: MC38-Nectin-4 tumors; assay: Pharmacodynamics in MC38-Nectin-4 tumors; assay type: in vivo, mouse; settings: 144 hours
How it was run: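 C57BL/6J-hCD137 mice bore MC38-Nectin-4 tumors. Tumors were harvested 24, 48, 96 and 144 h after test compound 5 mg/kg at 0 and 24 h. Controls were harvested at 144 h: vehicle, a non-CD137-binding analogue (same schedule), or anti-CD137 agonist antibody 2 mg/kg every 3 days. Tumors were assessed by IHC (mouse CD8) and NanoString mRNA profiling.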

human CD137, sequence (Q07011 24-255): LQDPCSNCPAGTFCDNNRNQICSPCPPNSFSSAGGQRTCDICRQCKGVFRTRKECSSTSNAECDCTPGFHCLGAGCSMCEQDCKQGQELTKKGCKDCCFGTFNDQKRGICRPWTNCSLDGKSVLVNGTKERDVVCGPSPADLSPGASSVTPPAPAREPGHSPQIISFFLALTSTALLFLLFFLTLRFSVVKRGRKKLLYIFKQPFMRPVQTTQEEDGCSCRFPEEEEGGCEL

anti-CD137 antibody agonist: anti-human 4-1BB therapeutic antibody, urelumab, Creative Biolabs Cat. No. TAB-179
CD137 agonism (reporter activity) [1]: induced CD137 agonism in a Nectin-4-independent manner
reprogramming of the tumor immune microenvironment (mRNA profiling) [2]: to lesser extent
T cell infiltrates in tumor (CD8 IHC) ([2]; BT7480 or NB-BCY 5 mg/kg at 0 and 24 hours, anti-CD137 antibody agonist 2 mg/kg): increased
